Laboratory results from ChEMBL document CHEMBL3351227, “Solving the supply of resveratrol tetramers from Papua New Guinean rainforest anisoptera species that inhibit bacterial type III secretion systems” (J Nat Prod, 2014).
Active and inactive are the calls of the source. The rule behind the calls is not given here.

Experiments:
[1] = Inhibition of YopE in Yersinia pseudotuberculosis YPIII PIB102-Elux measured after 3 hrs 15 mins by luminescent reporter-gene assay
Procedure, shortened: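 Strain was grown on LB agar with 25 μg/mL chloramphenicol for 48 h at 26 °C, then in BHI with chloramphenicol for 12−16 h at 26 °C. It was diluted to OD620 0.2, then 1 in 4 into Ca2+-depleted BHI (5 mM EGTA, 20 mM MgCl2). Compounds were tested at 10–100 μM. Incubation was 1 h at 26 °C, 3 h at 37 °C, then 15 min at 26 °C. Luminescence was read after adding 0.1% decanal, and IC50 was interpolated from dose–response.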

[2] = Inhibition of YopH in Yersinia pseudotuberculosis YPIII PIB102-Elux using p-nitrophenyl phosphate as substrate measured after 3 hrs 15 mins by phosphatase enzyme assay
Procedure, shortened: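 Same YopE-reporter culture and incubation, with Ca2+-depleted BHI and compounds at 10–100 μM. Before decanal addition, an aliquot went into pNPP (12.5 mM in 20 mM MES pH 5.0, 0.8 mM DTT). This was incubated 15 min at 37 °C, stopped with NaOH and read at 405 nm. IC50 was interpolated from dose–response curves. Bacteria in BHI with 2.5 mM Ca2+ were the negative control.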

[3] = tested on: Yersinia pseudotuberculosis YPIII; experiment: Antimicrobial activity against Yersinia pseudotuberculosis YPIII PIB102-Elux at 364 uM by spectrophotometry; format: functional

SMILES	IC50 [1] [µM]	IC50 [2] [µM]	Activity [3]
CN[C@@H]1[C@H](O[C@H]2[C@H](O[C@H]3[C@H](O)[C@@H](O)[C@H](N=C(N)N)[C@@H](O)[C@@H]3N=C(N)N)O[C@@H](C)[C@]2(O)C=O)O[C@@H](CO)[C@H](O)[C@H]1O [STREPTOMYCIN]	38	31	–
Oc1ccc([C@@H]2c3c(O)cc(O)cc3[C@@H]3c4c(cc(O)c5c4[C@@H]2[C@H](c2ccc(O)cc2)[C@H]5c2cc(O)cc4c2[C@@H](c2cc(O)cc(O)c2)[C@H](c2ccc(O)cc2)O4)O[C@H]3c2ccc(O)cc2)cc1 [Vaticanol B]	9.9	3.3	–
OC[C@H]1O[C@@H](Oc2cc3c4c(c2)[C@@H]([C@@H]2c5cc(O)cc6c5[C@@H](c5cc(O)cc(O)c5[C@H]2c2ccc(O)cc2)[C@H](c2ccc(O)cc2)O6)[C@H](c2ccc(O)cc2)c2c(O)cc(O)cc2[C@H]4[C@H](c2ccc(O)cc2)O3)[C@H](O)[C@@H](O)[C@@H]1O [VATALBINOSIDE A]	12.5	4.5	inactive
Oc1ccc([C@@H]2c3c(O)cc(O)cc3[C@@H]3c4c(cc(O)cc4[C@H]2[C@@H]2c4cc(O)cc5c4[C@@H](c4cc(O)cc(O)c4[C@H]2c2ccc(O)cc2)[C@H](c2ccc(O)cc2)O5)O[C@H]3c2ccc(O)cc2)cc1	8.8	2.9	inactive
